Screening data from PubChem.
AHR activator: AHR activators, primary screen, cell-based, luminescence, luciferase reporter, human; activation, % at 5 µM; AID 2796, 2010; actives 2.5% (n = 320,000); Aryl hydrocarbon receptor (Homo sapiens), P35869; AHR-responsive luciferase reporter cells; in the data active means activation above about 47%;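 further: 0% = vehicle wells and 100% = reference agonist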
SR-BI HDL uptake: inhibitors of SR-BI mediated HDL lipid uptake, primary screen, ldlA[mSR-BI] cells, fluorescence, single point. Scavenger receptor class B member 1 (Mus musculus), Q61009. inhibition, % at 12.5 µM. actives 0.96% (n = 320,000). ldlA[mSR-BI] CHO cells, DiI-HDL uptake fluorescence, 3 h. AID 488896, 2010;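 active means mean replicate inhibition of at least 70% and a set share of replicates each scoring 70 or more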;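 further: 0% = median of neutral control wells and 100% = median of positive control wells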
Target sequence (Q61009 whole entry, looked up): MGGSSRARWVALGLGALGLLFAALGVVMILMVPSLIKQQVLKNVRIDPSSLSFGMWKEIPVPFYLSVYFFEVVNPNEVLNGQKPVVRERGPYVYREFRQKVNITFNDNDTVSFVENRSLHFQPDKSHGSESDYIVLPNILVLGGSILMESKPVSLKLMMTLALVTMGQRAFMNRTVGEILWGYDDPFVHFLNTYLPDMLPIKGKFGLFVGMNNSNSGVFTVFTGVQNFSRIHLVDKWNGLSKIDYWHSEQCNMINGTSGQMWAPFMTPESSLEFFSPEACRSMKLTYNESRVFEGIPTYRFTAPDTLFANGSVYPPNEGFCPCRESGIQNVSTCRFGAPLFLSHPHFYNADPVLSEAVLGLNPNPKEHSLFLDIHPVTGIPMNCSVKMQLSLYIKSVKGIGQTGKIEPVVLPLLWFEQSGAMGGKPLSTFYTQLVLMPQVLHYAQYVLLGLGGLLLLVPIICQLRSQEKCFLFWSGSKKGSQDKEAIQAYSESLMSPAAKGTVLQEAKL
SMARCA2 activ: SMARCA2 (BRM) function activators, primary screen, cell-based, luminescence, high throughput; MG213 cells, MMTV-luciferase reporter, dexamethasone, overnight; activation, % at 9.1 µM; actives 1% (n = 370,000); AID 652017, 2013; in the data active means activation above about 7.8%;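 further: 0% = vehicle wells and 100% = reference activator wells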
CR mimetic SO: reduction of superoxide in aged yeast, primary screen, HTS. S. cerevisiae aged cells, superoxide DHE fluorescence; stronger effect = lower value. superoxide response (% of plate mean), % at 10 µM. actives 0.18% (n = 330,000). AID 2690, 2010;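 active means superoxide response under a set limit, about three screen SD below normal, cut at about 65% in these data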;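 further: yeast aged for seven days with compound at 30 °C before DHE staining; 100% = average MFI of all compound-treated wells on the plate with controls excluded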
SR-BI DiI-HDL act: activators of SR-BI mediated DiI-HDL uptake, primary screen, ldlA[mSR-BI] CHO cells, DiI fluorescence | AID 504775, 2011 | actives 0.096% (n = 320,000) | activation, % at 12.5 µM | 3 h; 100 = double the neutral-control signal;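 active means mean replicate activation of at least 60% and every replicate at or above 60%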;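 further: 0% = median plate neutral-control signal and 100% = twice that signal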
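Assay system: LDL receptor-deficient CHO ldlA cells overexpressing murine SR-BI / Medium: BSA-supplemented, HEPES-buffered Ham's F12, pH 7.4 / Probe or stimulus: DiI-labelled HDL at 10 µg/mL final / Timing: compound with DiI-HDL co-incubation, 3 h at 37 °C / Technique: bottom-read cell fluorescence after medium removal, ex 550/em 595 nm / Measure: HDL uptake via cellular fluorescence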
Hep lipid drop: inhibitors of hepatocyte lipid droplet formation, primary screen, imaging, high-throughput imaging, BODIPY stain; AML12 mouse hepatocytes, oleate lipid droplets; inhibition, % at 6.5 µM; actives 0.4% (n = 240,000); AID 1656, 2009;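 active means lipid droplet intensity inhibited by at least 50%, with more than 500 cells counted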
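material = mouse AML12 hepatocyte cell line, fixed after treatment | also added = 100 µM oleic acid challenge | doses = compound at 6.5 µM only | schedule = overnight exposure | technique = Image-based BODIPY and DAPI two-channel analysis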
SMARCA2 conf: SMARCA2 (BRM) function activators, confirmation, cell-based, luminescence, triplicate. shares compounds with SMARCA2 activ. MG213 cells, MMTV-luciferase with dexamethasone, overnight; MG213 cells expressing E1A, Rb sequestered; DMSO wells 0%, reference activator 100%. activation, % at 9.1 µM. actives 30% (n = 3,500). AID 652260, 2013;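 active means activation above its plate's cutoff, the mean activation of tested wells plus 3 SD, cut at about 7.9% in these data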
VP16 Luc act: GAL4-VP16 luciferase reporter activation, counter-screen for SMARCA2 (BRM) activator project, cell-based, pG5luc, luminescence, high throughput | actives 41% (n = 3,500) | activation, % at 9.1 µM | shares compounds with SMARCA2 activ | HEK293 GAL4-VP16 pG5luc reporter; scaled: DMSO wells 0%, SAHA wells 100%;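 active means activation above the solvent-only control well mean plus 3 SD, averaged across control plates, cut at about 5.2% in these data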
Active calls of the source: *; . = no result given. An excerpt weighted towards active compounds, which were near 4.3% of everything screened.

SMILES	AHR activator	SR-BI HDL uptake	SMARCA2 activ	CR mimetic SO	SR-BI DiI-HDL act	Hep lipid drop	SMARCA2 conf	VP16 Luc act
COc1ccccc1-n1cc(-c2ccccc2)c2c(=S)nc[nH]c21	10	-4	8.4*	111	4	-4	1	1
CNc1cccc(-c2ccc(N3CCN(C)CC3)nc2)n1	.	.	9.1*	.	.	.	12*	7.7*
CCCCN(CC)CCNC(=O)c1cc2c(=O)n(C)c3ccccc3c2s1	25	42	3	75	-42	-4	.	.
O=C(COc1ccc2ccc(=O)oc2c1)N1CCN(C(=O)C2COc3ccccc3O2)CC1 (stereo unspecified)	4	41	-1	91	-41	-2	.	.
CCN(CC)C(=O)CSc1nc(N)c2c3c(sc2n1)CC(C)CC3 (stereo unspecified)	18	8	8.3*	99	-8	-7	4	8.1*
COc1ccc2c(c(-c3ccccc3)cn2C)c1-c1ccccc1	.	.	-3	.	.	.	.	.
CC(C)c1cc(C(=O)Nc2cc(Br)ccc2O)no1	42	0	-1	81	0	-4	.	.
CCN(CC)c1c(C)nc2ccc(C(=O)N3CCN(C(=O)c4ccco4)CC3)cn12	.	.	9.4*	.	.	.	-1	0
COc1cccc(NC(=O)C/C(C)=N/NC(=O)c2ccccc2Cl)c1	2	-9	2	111	9	5	.	.
O=C(Cn1c(-c2cncs2)nc2ccccc21)N1CCOCC1	.	.	1	.	.	.	.	.
Cc1nc(NC(=O)c2ccccc2)sc1C	4	10	8.2*	93	-10	-39	7	7.8*
c1ccc(OCc2nnc3sc(C4COc5ccccc5O4)nn23)cc1 (stereo unspecified)	11	-21	9.2*	104	21	.	-2	0
CC(=O)N1c2cc(S(=O)(=O)N3CCN(c4ccccc4F)CC3)c(Br)cc2CC1C (stereo unspecified)	.	.	-4	.	.	.	.	.
COc1ccc(-c2cnc3c(NC=O)cc(-c4cc(OC)c(OC)c(OC)c4)cn23)cc1OC	.	.	15*	.	.	.	24*	9.4*
COc1ccc(-c2ccc3c(n2)CCCN3S(=O)(=O)c2ccc(C#N)cc2)cc1	.	.	-5	.	.	.	.	.
CSc1cccc(NC(=S)NN/C(=N/S(=O)(=O)c2ccccc2)N2CCCC2)c1	.	.	0	.	.	.	.	.
COc1ccccc1C1=NOC(CN2C(=O)c3ccccc3S2(=O)=O)C1 (stereo unspecified)	9	38	15*	101	-38	-11	7	9.1*
C[C@@H]1O[C@@H](OC[C@H]2O[C@@H](Oc3c(-c4ccc(O)c(O)c4)oc4cc(O)cc(O)c4c3=O)[C@H](O)[C@@H](O)[C@@H]2O)[C@H](O)[C@H](O)[C@H]1O	-1	.	8.2*	99	.	-2	0	2
CCCc1cnc(N2CCN(C(=S)NC)CC2)nc1	-3	1	8.4*	106	-1	24	7	7.7*
COc1ccc(OC)c(NC(=O)Cc2coc3ccc(C)cc23)c1	0	38	0	111	-38	10	.	.
COc1ccccc1-c1csc(C(NC(C)=O)c2cccc(F)c2)n1 (stereo unspecified)	.	.	8.4*	.	.	.	3	1
CN(Cc1ccco1)C(=O)CCc1nc2sc3c(c2c(=O)[nH]1)CCCC3	29	-15	8.2*	105	15	-47	2	0
COc1ccc(CNC(=O)CN=C2NC(=O)C(c3ccccc3)(c3ccccc3)N2)cc1	5	-38	12*	90	38	-29	0	0
COc1cccc(C2NC(c3cccc(OC)c3O)C(C)C(=O)C2C)c1O (stereo unspecified)	-3	-3	3	108	3	.	.	.
O=C(N/N=C/c1cn(-c2ccccc2)nc1-c1ccccc1)c1ccco1	2	47	2	117	-47	-23	.	.
SMILES	AHR activator	SR-BI HDL uptake	SMARCA2 activ	CR mimetic SO	SR-BI DiI-HDL act	Hep lipid drop	SMARCA2 conf	VP16 Luc act
N#Cc1cccc(-n2cc(COC(=O)NCCc3ccccc3)nn2)c1	.	.	0	.	.	.	.	.
CCOc1cc(/C=C(/C#N)c2nc3ccccc3[nH]2)ccc1OCc1ccc(C(=O)O)o1	16	15	3	94	-15	.	.	.
Cc1cncc(N2CCN(c3ccccn3)CC2)n1	.	.	0	.	.	.	.	.
CC(=O)c1ccc(NC(=O)c2cc(Cl)sc2Cl)cc1	2	-5	9.3*	98	5	13	6	7.5*
Cc1cccc(-c2nc(C#N)c(N3CCCCC3)o2)c1	3	-6	2	84	6	.	.	.
O=C(NC1CCCCN(Cc2ccc(Cl)cc2)C1=O)c1ccccn1 (stereo unspecified)	.	.	-3	.	.	.	.	.
Cc1ccc(Cn2nnnc2CN2CCC(O)(c3ccc(F)cc3)CC2)cc1	0	7	11*	95	-7	.	-3	-2
COC(=O)c1ccc(CSc2nc3ccccc3s2)o1	13	-19	14*	118	19	-8	3	2
NC(=S)Nc1nc2ccccc2s1	19	2	16*	115	-2	9	17*	5.5*
COc1cc(C(=O)Nc2ccc(Cl)c(C(F)(F)F)c2)cc(OC)c1OC	34	58	2	105	-58	-6	.	.
Cc1cccc(Cn2cc(COC(=O)Nc3ccc(F)cc3)nn2)c1	.	.	-1	.	.	.	.	.
Cc1ccc2c(c1)c1c3n2CCN(CCC#N)C3CCC1 (stereo unspecified)	.	.	-4	.	.	.	.	.
COc1cc(C(=O)c2cocc2C(=O)c2ccc3c(c2)OCO3)cc(OC)c1OC	-1	-2	9.0*	76	2	-32	0	6.3*
Cc1cccc(OCCCC(=O)Nc2nc3ccccc3[nH]2)c1	15	4	18*	97	-4	-18	14*	2
COc1ccc(-c2ccc(C(=O)C3CC3)cc2)cc1	2	23	10*	95	-23	.	8.2*	15*
Cc1cc(/C(N)=N/OC(=O)c2ccccc2Cl)no1	38	37	8.6*	93	-37	-9	12*	11*
O=C(CSc1nc2ccsc2c(=O)n1Cc1ccc(C(=O)O)cc1)NCC1CCCO1 (stereo unspecified)	2	-12	2	94	12	14	.	.
